The source of these data is ChEMBL document CHEMBL4184298, “Development of Potent Inhibitors of Receptor Tyrosine Kinases by Ligand-Based Drug Design and Target-Biased Phenotypic Screening” (J Med Chem, 2018).

For assay [1], the target named is T1, Tyrosine-protein kinase receptor TYRO3 (Homo sapiens, UniProt Q06418).
T1 sequence (Q06418 whole entry): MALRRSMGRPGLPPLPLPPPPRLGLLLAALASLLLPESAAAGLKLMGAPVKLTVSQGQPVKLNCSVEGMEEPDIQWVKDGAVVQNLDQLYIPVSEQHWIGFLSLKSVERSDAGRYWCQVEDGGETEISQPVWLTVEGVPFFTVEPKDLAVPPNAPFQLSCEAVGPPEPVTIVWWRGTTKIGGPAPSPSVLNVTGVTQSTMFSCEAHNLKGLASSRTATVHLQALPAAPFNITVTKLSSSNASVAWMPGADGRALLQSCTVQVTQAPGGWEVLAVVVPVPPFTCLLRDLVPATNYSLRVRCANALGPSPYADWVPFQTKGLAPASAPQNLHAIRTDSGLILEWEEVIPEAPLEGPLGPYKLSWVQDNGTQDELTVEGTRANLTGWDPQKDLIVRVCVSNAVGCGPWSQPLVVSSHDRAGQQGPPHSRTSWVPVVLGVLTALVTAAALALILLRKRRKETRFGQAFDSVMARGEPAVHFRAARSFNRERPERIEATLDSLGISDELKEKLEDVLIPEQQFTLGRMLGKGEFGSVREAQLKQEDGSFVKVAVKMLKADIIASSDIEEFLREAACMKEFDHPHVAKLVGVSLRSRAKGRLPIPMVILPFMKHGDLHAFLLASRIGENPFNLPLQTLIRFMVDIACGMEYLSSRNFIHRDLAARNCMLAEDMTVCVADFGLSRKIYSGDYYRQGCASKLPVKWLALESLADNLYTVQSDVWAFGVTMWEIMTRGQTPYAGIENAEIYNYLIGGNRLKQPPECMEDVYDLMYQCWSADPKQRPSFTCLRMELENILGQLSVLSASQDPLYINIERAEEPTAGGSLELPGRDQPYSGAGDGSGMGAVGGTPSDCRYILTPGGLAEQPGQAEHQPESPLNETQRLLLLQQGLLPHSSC
As to the kind of experiment: Inhibition of wild-type human partial length TYRO3 (S497 to T814 residues) expressed in bacterial expression system using poly [Glu, Try] 4:1 as substrate in presence of [gamma-33P]ATP. In a few lines:
(§1)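 Radiometric assay on recombinant kinase: ³³P incorporation into the kinase substrate was measured and activity was expressed relative to a DMSO control.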

The next assay has as its target T2, Aurora kinase A (Homo sapiens, UniProt O14965).
T2 sequence (O14965 whole entry): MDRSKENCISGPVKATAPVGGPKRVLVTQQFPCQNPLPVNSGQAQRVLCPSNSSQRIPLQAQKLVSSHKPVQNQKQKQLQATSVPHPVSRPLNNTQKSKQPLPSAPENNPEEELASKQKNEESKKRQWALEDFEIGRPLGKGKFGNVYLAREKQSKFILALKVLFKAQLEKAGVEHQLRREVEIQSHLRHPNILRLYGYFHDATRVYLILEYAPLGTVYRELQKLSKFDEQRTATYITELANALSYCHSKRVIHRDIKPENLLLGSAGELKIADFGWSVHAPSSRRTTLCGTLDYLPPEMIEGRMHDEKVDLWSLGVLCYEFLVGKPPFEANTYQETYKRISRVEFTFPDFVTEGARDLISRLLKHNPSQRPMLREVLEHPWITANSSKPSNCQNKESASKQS
As to the kind of experiment: Inhibition of human partial length Aurora A (E122 to K401 residues) expressed in mammalian expression system using poly [Glu, Try] 4:1 as substrate in presence of [gamma-33P]ATP. An outline of the steps: as §1

The target of assay [2] is Hepatocyte growth factor receptor (Homo sapiens, UniProt P08581). As to the kind of experiment: Inhibition of wild-type human partial length MET (D1010 to S1367 residues) expressed in bacterial expression system using poly [Glu, Try] 4:1 as substrate in presence of [gamma-33P]ATP. In a few lines:
as §1

The target of assay [3] is T3, Receptor-type tyrosine-protein kinase FLT3 (Homo sapiens, UniProt P36888).
T3 sequence (P36888 whole entry): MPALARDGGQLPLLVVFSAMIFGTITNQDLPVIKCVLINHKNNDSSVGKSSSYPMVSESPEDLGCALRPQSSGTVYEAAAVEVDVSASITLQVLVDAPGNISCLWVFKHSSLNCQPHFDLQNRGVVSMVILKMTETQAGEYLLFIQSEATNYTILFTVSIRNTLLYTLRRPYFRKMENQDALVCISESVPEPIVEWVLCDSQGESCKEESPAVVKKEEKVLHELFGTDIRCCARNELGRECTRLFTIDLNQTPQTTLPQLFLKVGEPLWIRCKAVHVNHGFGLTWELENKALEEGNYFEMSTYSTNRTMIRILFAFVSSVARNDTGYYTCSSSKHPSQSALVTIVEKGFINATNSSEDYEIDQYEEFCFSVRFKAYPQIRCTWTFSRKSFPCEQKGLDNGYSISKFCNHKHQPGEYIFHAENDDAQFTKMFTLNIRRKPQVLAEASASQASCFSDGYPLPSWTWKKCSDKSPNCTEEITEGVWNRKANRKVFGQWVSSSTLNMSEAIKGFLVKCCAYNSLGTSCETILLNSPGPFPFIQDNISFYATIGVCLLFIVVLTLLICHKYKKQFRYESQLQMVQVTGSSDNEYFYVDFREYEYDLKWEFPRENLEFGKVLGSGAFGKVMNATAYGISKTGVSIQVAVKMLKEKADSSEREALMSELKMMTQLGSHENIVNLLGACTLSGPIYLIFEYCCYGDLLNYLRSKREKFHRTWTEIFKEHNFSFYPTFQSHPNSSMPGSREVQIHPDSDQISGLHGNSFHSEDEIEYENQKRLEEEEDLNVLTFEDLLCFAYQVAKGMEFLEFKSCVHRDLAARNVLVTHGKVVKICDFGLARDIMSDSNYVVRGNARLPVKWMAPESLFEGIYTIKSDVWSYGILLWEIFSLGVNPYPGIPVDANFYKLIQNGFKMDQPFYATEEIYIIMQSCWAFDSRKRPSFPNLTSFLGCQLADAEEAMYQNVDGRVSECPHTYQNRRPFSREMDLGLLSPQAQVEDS
As to the kind of experiment: Inhibition of wild-type human partial length FLT3 (V592 to Y969 residues) expressed in bacterial expression system using poly [Glu, Try] 4:1 as substrate in presence of [gamma-33P]ATP.

Assay [4] addresses Proto-oncogene tyrosine-protein kinase receptor Ret (Homo sapiens, UniProt P07949). Nature of the assay: Inhibition of wild-type human partial length RET (E713 to D1014 residues) expressed in bacterial expression system using poly [Glu, Try] 4:1 as substrate in presence of [gamma-33P]ATP. In a few lines: as §1
For assay [5], the target named is Serine/threonine-protein kinase mTOR (Homo sapiens, UniProt P42345). Nature of the assay: Inhibition of wild-type human partial length MTOR (L1382 to W2549 residues) expressed in mammalian expression system using poly [Glu, Try] 4:1 as substrate in presence of [gamma-33P]ATP. In a few lines: as §1
Assay [6] addresses RAC-alpha serine/threonine-protein kinase (Homo sapiens, UniProt P31749). As to the kind of experiment: Inhibition of AKT (unknown origin) using poly [Glu, Try] 4:1 as substrate in presence of [gamma-33P]ATP. In a few lines: as §1

What is called IC50 is the midpoint of a concentration-inhibition curve.

Hepatocyte growth factor receptor, sequence (P08581 whole entry, the tested form may be a part): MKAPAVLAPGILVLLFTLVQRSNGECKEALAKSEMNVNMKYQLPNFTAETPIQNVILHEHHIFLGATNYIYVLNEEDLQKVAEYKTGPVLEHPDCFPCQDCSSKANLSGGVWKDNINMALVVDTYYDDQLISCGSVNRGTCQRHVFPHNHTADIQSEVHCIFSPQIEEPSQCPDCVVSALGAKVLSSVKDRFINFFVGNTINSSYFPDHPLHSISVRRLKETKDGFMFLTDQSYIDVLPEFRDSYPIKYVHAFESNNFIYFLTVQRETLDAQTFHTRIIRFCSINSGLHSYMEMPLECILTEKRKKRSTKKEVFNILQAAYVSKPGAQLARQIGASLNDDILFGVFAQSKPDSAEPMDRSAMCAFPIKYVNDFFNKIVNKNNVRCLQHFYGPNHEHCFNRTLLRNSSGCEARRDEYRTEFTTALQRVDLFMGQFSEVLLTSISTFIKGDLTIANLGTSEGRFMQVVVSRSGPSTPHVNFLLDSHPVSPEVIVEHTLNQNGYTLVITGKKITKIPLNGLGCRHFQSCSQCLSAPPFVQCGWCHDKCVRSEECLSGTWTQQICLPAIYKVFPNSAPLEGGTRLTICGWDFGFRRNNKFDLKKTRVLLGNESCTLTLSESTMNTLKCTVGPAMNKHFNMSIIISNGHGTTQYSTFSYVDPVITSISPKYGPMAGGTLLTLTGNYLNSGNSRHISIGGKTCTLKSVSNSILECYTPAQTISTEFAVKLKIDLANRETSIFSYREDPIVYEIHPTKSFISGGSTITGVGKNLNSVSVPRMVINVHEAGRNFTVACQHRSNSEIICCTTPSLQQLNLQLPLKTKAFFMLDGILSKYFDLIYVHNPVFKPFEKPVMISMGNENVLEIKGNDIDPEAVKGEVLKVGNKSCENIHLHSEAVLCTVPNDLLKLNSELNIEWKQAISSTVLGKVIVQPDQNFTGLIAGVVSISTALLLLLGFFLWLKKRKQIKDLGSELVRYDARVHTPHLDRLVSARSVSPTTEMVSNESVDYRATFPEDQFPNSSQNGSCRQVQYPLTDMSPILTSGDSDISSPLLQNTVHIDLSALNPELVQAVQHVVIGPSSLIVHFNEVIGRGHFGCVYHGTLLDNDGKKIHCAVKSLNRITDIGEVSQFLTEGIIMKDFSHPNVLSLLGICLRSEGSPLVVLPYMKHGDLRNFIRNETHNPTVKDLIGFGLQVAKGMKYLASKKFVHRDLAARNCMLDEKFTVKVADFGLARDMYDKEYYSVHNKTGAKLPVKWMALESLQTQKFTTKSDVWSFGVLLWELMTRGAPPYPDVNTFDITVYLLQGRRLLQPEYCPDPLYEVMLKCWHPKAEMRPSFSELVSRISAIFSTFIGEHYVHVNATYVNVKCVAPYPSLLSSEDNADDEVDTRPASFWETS
RAC-alpha serine/threonine-protein kinase, sequence (P31749 whole entry): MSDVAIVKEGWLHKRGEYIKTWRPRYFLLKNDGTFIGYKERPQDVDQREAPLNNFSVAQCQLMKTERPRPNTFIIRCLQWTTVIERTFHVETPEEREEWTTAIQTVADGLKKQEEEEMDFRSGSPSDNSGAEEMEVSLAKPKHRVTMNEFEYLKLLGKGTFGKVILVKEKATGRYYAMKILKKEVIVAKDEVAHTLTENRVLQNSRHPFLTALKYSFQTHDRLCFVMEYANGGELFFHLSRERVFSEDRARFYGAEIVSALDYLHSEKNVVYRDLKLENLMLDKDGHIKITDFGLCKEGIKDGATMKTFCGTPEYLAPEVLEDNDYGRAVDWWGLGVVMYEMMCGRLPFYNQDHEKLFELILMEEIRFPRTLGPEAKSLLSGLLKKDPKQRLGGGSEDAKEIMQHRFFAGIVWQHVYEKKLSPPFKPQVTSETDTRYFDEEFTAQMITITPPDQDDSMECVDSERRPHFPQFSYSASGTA
Proto-oncogene tyrosine-protein kinase receptor Ret, sequence (P07949 whole entry, the tested form may be a part): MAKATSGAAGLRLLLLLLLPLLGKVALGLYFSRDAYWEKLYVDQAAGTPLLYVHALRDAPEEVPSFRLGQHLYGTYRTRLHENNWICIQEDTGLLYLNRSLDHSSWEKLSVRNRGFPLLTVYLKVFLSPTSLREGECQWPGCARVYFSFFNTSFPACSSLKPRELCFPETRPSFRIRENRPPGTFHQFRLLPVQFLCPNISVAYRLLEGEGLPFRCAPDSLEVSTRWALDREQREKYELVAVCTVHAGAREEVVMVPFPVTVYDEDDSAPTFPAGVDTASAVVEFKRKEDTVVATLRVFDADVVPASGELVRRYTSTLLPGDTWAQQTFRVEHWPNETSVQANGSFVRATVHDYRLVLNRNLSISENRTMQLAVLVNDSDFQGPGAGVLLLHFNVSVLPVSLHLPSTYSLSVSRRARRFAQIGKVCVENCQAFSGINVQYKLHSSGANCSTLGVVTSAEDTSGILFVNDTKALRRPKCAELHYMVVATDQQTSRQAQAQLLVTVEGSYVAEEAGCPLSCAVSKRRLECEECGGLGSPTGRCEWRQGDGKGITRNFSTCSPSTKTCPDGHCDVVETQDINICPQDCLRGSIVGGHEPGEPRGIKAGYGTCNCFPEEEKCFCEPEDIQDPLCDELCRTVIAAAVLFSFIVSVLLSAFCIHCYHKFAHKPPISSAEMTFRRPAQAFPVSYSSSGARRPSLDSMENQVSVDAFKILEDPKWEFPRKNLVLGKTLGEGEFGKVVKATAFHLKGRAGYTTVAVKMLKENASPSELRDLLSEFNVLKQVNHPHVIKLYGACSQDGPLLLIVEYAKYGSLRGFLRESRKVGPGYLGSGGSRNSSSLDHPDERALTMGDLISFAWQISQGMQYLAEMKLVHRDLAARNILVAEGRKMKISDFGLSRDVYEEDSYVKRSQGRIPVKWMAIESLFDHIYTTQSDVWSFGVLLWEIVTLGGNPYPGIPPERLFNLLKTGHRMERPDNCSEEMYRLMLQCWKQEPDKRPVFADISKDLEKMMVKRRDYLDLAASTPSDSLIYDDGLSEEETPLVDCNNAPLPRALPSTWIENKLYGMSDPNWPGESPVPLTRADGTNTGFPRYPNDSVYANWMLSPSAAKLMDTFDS

As for `CCN1CCN(c2ccc(-c3nn(CC4CCCC4)c4nc(NC)ncc34)cn2)CC1`, the IC50 in assay [1] is greater than 10000 nM; on Aurora kinase A it was 280 nM; in assay [2], greater than 10000 nM; in assay [3] it was 100 nM; in assay [4], 440 nM; in assay [5], greater than 10000 nM. Further, in assay [6], the IC50 is greater than 10000 nM.
Turning to `CCN1CCN(c2ccc(-c3nn(Cc4cn(Cc5ccccc5)nn4)c4nc(NC)ncc34)cn2)CC1`, the IC50 was 1900 nM in assay [1]; greater than 10000 nM on Aurora kinase A; 6300 nM in assay [2]; greater than 10000 nM in assay [3]; 6200 nM in assay [4]; greater than 10000 nM in assay [5]. In assay [6], the IC50 was determined as 1900 nM.
Turning to `CNc1ncc2c(-c3ccc(N4CCN(C)CC4)nc3)nn(Cc3cn(Cc4ccccc4)nn3)c2n1`, the IC50 in assay [1] is greater than 10000 nM; at Aurora kinase A, 730 nM; in assay [2], greater than 10000 nM; in assay [3], 700 nM; in assay [4] it was 900 nM; in assay [5] it was greater than 10000 nM. Further, in assay [6], the IC50 is greater than 10000 nM.
In the case of `Nc1nc(Nc2ccc3c(c2)CC[C@@H](N2CCCC2)CC3)nn1-c1cc2c(nn1)-c1ccccc1CCC2` [BEMCENTINIB], the IC50 in assay [1] is 17 nM; on Aurora kinase A, 26 nM; in assay [2] it was 3400 nM; in assay [3], 0.9 nM; in assay [4], 3 nM; in assay [5], greater than 10000 nM. Moreover, in assay [6], the IC50 is greater than 10000 nM.
Regarding `CNc1ncc2c(-c3ccc(N4CCN(C)CC4)nc3)nn(CC3CCCC3)c2n1`, the half-inhibitory concentration (IC50) in assay [1] was 3670 nM; on Aurora kinase A, 30 nM; in assay [2], 3500 nM; in assay [3], 8 nM; in assay [4] it was 60 nM; in assay [5] it was greater than 10000 nM. Besides, in assay [6], the IC50 was greater than 10000 nM.
`CNc1ncc2c(-c3ccc(OC)cc3)nn(CC3OCCO3)c2n1`: the IC50 in assay [1] was greater than 10000 nM; at Aurora kinase A, 560 nM; in assay [2], greater than 10000 nM; in assay [3], 250 nM; in assay [4], 1200 nM; in assay [5], greater than 10000 nM. In addition, in assay [6], the IC50 was greater than 10000 nM.
`CNc1ncc2c(-c3ccc(N4CCN(C(=O)C(C)(C)C)CC4)nc3)nn(CC3CCCC3)c2n1`: the IC50 is greater than 10000 nM in assay [1]; 610 nM on Aurora kinase A; greater than 10000 nM in assay [2]; 300 nM in assay [3]; greater than 10000 nM in assay [4]; greater than 10000 nM in assay [5]. The half-inhibitory concentration (IC50) in assay [6] was greater than 10000 nM.
For the compound `CNc1ncc2c(-c3ccc(N4CCNCC4)cc3)nn(Cc3cn(Cc4ccccc4)nn3)c2n1`, the IC50 (in assay [1]; on Aurora kinase A; in assay [2]; in assay [3]; in assay [4]; in assay [5]) was greater than 10000 nM in each case. The IC50 in assay [6] is greater than 10000 nM.
For the compound `CNc1ncc2c(-c3ccc(N4CCN(C(=O)C(C)(C)C)CC4)nc3)nn(Cc3cn(Cc4ccccc4)nn3)c2n1`, the IC50 in assay [1] was greater than 10000 nM; at Aurora kinase A, 840 nM; in assay [2], greater than 10000 nM; in assay [3], 1200 nM; in assay [4] it was 4000 nM; in assay [5], greater than 10000 nM. Also, the IC50 in assay [6] is greater than 10000 nM.
`CNc1ncc2c(-c3ccc(N4CCNCC4)nc3)nn(CC3OCCO3)c2n1`: the IC50 is greater than 10000 nM in assay [1]; 660 nM at Aurora kinase A; greater than 10000 nM in assay [2]; 100 nM in assay [3]; 160 nM in assay [4]; greater than 10000 nM in assay [5]. Also, the IC50 in assay [6] is greater than 10000 nM.
As for `CNc1ncc2c(-c3ccc(N4CCNCC4)nc3)nn(CC3CCCC3)c2n1`, the IC50 in assay [1] is greater than 10000 nM; at Aurora kinase A it was 160 nM; in assay [2] it was 2100 nM; in assay [3] it was 20 nM; in assay [4], 50 nM; in assay [5], greater than 10000 nM. Besides, the IC50 in assay [6] was greater than 10000 nM.
For the compound `CNc1ncc2c(-c3ccc(N4CCNCC4)nc3)nn(Cc3cn(-c4ccsc4C(=O)OC)nn3)c2n1`, the IC50 in assay [1] is greater than 10000 nM; at Aurora kinase A it was 790 nM; in assay [2], greater than 10000 nM; in assay [3], 860 nM; in assay [4] it was 430 nM; in assay [5] it was greater than 10000 nM. Also, in assay [6], the IC50 was greater than 10000 nM.
